Source: ChEMBL document CHEMBL3739347, “Tubulin modulating antifungal and antiproliferative pyrazinone derivatives” (Bioorg Med Chem, 2016)

How the values were obtained:
Format in all cases: functional
Puccinia triticina [1] = assay: Antifungal activity against Puccinia recondita f. sp. tritici infected in wheat seedlings at 40 ppm relative to control
Summary of the method: (§1)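 Test suspension sprayed to run-off on Stevens wheat seedlings. Next day inoculated with a Puccinia recondita f. sp. tritici spore suspension. Held 24 h in a saturated atmosphere at 20 °C, then 7 days in a 20 °C growth chamber before disease rating. Rates in ppm. Given as percent control versus untreated control plants.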

Puccinia triticina [2] = assay: Antifungal activity against Puccinia recondita f. sp. tritici infected in wheat seedlings at 10 ppm relative to control; summary of the method: as §1
Parastagonospora nodorum [3] = assay: Antifungal activity against Stagonospora nodorum infected in wheat seedlings at 40 ppm relative to control
Summary of the method: (§2)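 Wheat seedlings, treated the day before, inoculated with a Stagonospora nodorum spore suspension. Held in a saturated atmosphere at 20 °C for 48 h, then 5 days in a growth chamber at 22 °C, then disease rated. Rates in ppm. Scored as percent control relative to untreated control plants.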

Parastagonospora nodorum [4] = assay: Antifungal activity against Stagonospora nodorum infected in wheat seedlings at 10 ppm relative to control; summary of the method: as §2
Parastagonospora nodorum [5] = assay: Antifungal activity against Stagonospora nodorum infected in wheat seedlings at 2 ppm relative to control; summary of the method: as §2
Puccinia triticina [6] = assay: Antifungal activity against Puccinia recondita f. sp. tritici infected in wheat seedlings at 2 ppm relative to control; summary of the method: as §1
Botrytis cinerea [7] = assay: Antifungal activity against Botryotinia fuckeliana infected in orange pixie tomato seedlings at 40 ppm relative to control
Summary of the method: (§3)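 Orange Pixie tomato seedlings sprayed to run-off with test suspension, then inoculated next day with a Botryotinia fuckeliana spore suspension. Kept saturated at 20 °C for 48 h, then 1 more day at 24 °C in a growth chamber before rating. Rates in ppm. Expressed as percent control relative to untreated control plants.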

Botrytis cinerea [8] = assay: Antifungal activity against Botryotinia fuckeliana infected in orange pixie tomato seedlings at 10 ppm relative to control; summary of the method: as §3
Botrytis cinerea [9] = assay: Antifungal activity against Botryotinia fuckeliana infected in orange pixie tomato seedlings at 2 ppm relative to control; summary of the method: as §3
Parastagonospora nodorum [10] = assay: Antifungal activity against Stagonospora nodorum infected in wheat seedlings at 200 ppm relative to control; summary of the method: as §2
Puccinia triticina [11] = assay: Antifungal activity against Puccinia recondita f. sp. tritici infected in wheat seedlings at 200 ppm relative to control; summary of the method: as §1
Botrytis cinerea [12] = assay: Antifungal activity against Botryotinia fuckeliana infected in orange pixie tomato seedlings at 200 ppm relative to control; summary of the method: as §3

Structure (SMILES) | Activity (Puccinia triticina [1]) [%] | Activity (Puccinia triticina [2]) [%] | Activity (Parastagonospora nodorum [3]) [%] | Activity (Parastagonospora nodorum [4]) [%] | Activity (Parastagonospora nodorum [5]) [%] | Activity (Puccinia triticina [6]) [%] | Activity (Botrytis cinerea [7]) [%] | Activity (Botrytis cinerea [8]) [%] | Activity (Botrytis cinerea [9]) [%] | Activity (Parastagonospora nodorum [10]) [%] | Activity (Puccinia triticina [11]) [%] | Activity (Botrytis cinerea [12]) [%]
CC[C@H](C)Cn1c(-c2c(F)cccc2F)c(Cl)nc(C(N)=O)c1=O | 100 | 99 | 95 | 0 | 0 | 80 | 99 | 97 | 92 | – | – | –
CC(C)Cn1c(-c2c(F)cccc2F)c(Cl)nc(-c2nccn2C)c1=O | 0 | 0 | 0 | 0 | – | – | 0 | 0 | – | 0 | 0 | 0
O=c1c(-n2cccn2)nc(Cl)c(-c2c(F)cc(F)cc2F)n1CC(F)(F)C(F)(F)C(F)(F)F | 99 | 96 | 99 | 78 | 0 | 68 | 100 | 99 | 38 | – | – | –
CC(=O)Nc1nc(Cl)c(-c2c(F)cccc2F)n(CC(C)C)c1=O | 90 | 0 | 0 | 0 | – | – | 92 | 15 | – | 0 | 99 | 99
CC[C@H](C)Cn1c(-c2c(F)cccc2F)c(Cl)nc(C(=O)NC)c1=O | 99 | 74 | 51 | 0 | 0 | 0 | 99 | 90 | 57 | – | – | –
CCCCn1c(-c2c(F)cc(F)cc2F)c(Cl)nc(-n2cccn2)c1=O | 100 | 88 | 100 | 98 | 0 | 26 | 100 | 0 | 0 | – | – | –
CC(C)Cn1c(-c2c(F)cccc2F)c(Cl)nc(-c2cccnc2)c1=O | 0 | 0 | 0 | 0 | 0 | 0 | 0 | 0 | 0 | – | – | –
O=c1c(-n2cccn2)nc(Cl)c(-c2c(F)cc(F)cc2F)n1CC1CC1 | 100 | 100 | 100 | 100 | 0 | 80 | 99 | 98 | 98 | – | – | –
CC[C@H](C)Cn1c(-c2c(F)cccc2F)c(Cl)nc(-n2nccn2)c1=O | 19 | – | 0 | – | – | – | 0 | – | – | 0 | 86 | 97
CC(C)Cn1c(C2CC2)c(Cl)nc(-n2cccn2)c1=O | 0 | – | 0 | – | – | – | 0 | – | – | 0 | 0 | 0
CC(C)Cn1c(-c2c(F)cccc2F)c(Cl)nc(-c2ccncc2)c1=O | 0 | 0 | 0 | 0 | 0 | 0 | 0 | 0 | 0 | – | – | –
CC(C)Cn1c(-c2c(F)cccc2F)cnc(-n2cccn2)c1=O | 0 | 0 | 0 | 0 | – | – | – | – | – | 0 | 98 | –
CC(C)Cn1c(C2CCCC2)c(Cl)nc(-n2cccn2)c1=O | 91 | – | 0 | – | – | – | 99 | – | – | 0 | 100 | 100
CC[C@H](C)Cn1c(-c2c(F)cccc2F)c(Cl)nc(-n2cncn2)c1=O | 98 | – | 94 | – | – | – | 100 | – | – | 100 | 98 | 100
CC(C)Cn1c(-c2c(F)ccc(F)c2F)c(Cl)nc(-n2cccn2)c1=O | 100 | 99 | 100 | 87 | 0 | 32 | 100 | 98 | 94 | – | – | –
O=c1c(-n2cccn2)nc(Cl)c(-c2c(F)cc(F)cc2F)n1-c1ccc(Cl)cc1 | 100 | 100 | 100 | 100 | 78 | 96 | 99 | 99 | 92 | – | – | –
Cc1ccn(-c2nc(Cl)c(-c3c(F)cccc3F)n(CC(C)C)c2=O)n1 | 100 | 94 | 95 | 0 | 0 | 25 | 100 | 100 | 95 | – | – | –
CC[C@H](C)Cn1c(-c2c(F)cccc2F)c(Cl)nc(C#N)c1=O | 74 | – | 0 | – | – | – | 99 | – | – | 0 | 96 | 99
CC(C)Cn1c(-c2c(F)cccc2F)c(Cl)nc(-c2ccccn2)c1=O | 85 | – | 0 | – | – | – | 99 | – | – | 99 | 99 | 100
CC(C)Cn1c(C(C)(C)C)c(Cl)nc(-n2cccn2)c1=O | 0 | – | 0 | – | – | – | 0 | – | – | 0 | 0 | 0
CC(Cn1c(-c2c(F)cc(F)cc2F)c(Cl)nc(-n2cccn2)c1=O)C(F)(F)F (centres undefined) | 100 | 100 | 100 | 0 | 0 | 92 | 99 | 99 | 99 | – | – | –
CC(C)Cn1c(C(C)C)c(Cl)nc(-n2cccn2)c1=O | 18 | – | 0 | – | – | – | 99 | – | – | 0 | 98 | 99
Cc1nc(-n2cccn2)c(=O)n(CC(C)C)c1-c1c(F)cccc1F | 100 | 92 | 98 | 0 | 0 | 0 | 100 | 99 | 0 | – | – | –
O=c1c(-n2cccn2)nc(Cl)c(-c2c(F)cc(F)cc2F)n1CC(F)(F)C(F)(F)F | 100 | 99 | 100 | 89 | 0 | 91 | 100 | 100 | 99 | – | – | –
O=c1c(-n2cccn2)nc(Cl)c(-c2c(F)cc(F)cc2F)n1-c1ccccc1Cl | 100 | 100 | 100 | 94 | 0 | 97 | 100 | 100 | 99 | – | – | –
O=c1c(-n2cccn2)nc(Cl)c(-c2c(F)cc(F)cc2F)n1-c1cccc(Cl)c1 | 100 | 99 | 99 | 99 | 73 | 86 | 100 | 99 | 97 | – | – | –
C=CCn1c(-c2c(F)cc(F)cc2F)c(Cl)nc(-n2cccn2)c1=O | 99 | 89 | 100 | 97 | 0 | 0 | 99 | 99 | 70 | – | – | –
O=c1c(-n2cccn2)nc(Cl)c(-c2c(F)cc(F)cc2F)n1-c1ccccc1 | 99 | 87 | 99 | 98 | 60 | 45 | 100 | 100 | 100 | – | – | –
CC(C)Cn1c(-c2c(F)cccc2F)c(Cl)nc(-c2nccs2)c1=O | 0 | 0 | 0 | 0 | 0 | 0 | 0 | 0 | 0 | – | – | –
